Key:
[1] = Oral bioavailability in Sprague-Dawley rat at 20 mg/kg dosed as single administration; type: ADME, organism-based; settings: in vivo
[2] = Drug metabolism in monkey liver microsomes assessed as compound level by measuring UV-area at 3 uM in presence of NADPH incubated for 60 mins by UPLC-UV/QTOF MS analysis; type: ADME, Macaca mulatta, Microsome; settings: rhesus monkey, 1 h
Outline: (§1)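 Each incubation held liver microsomes (human, monkey, dog, rat or mouse) at 0.5 mg/mL with 3.0 μM compound in 100 mM potassium phosphate, pH 7.4. After 3 min prewarming at 37 °C, the reaction was started with 1 mM NADPH. It was stopped at 60 min with ice-cold acetonitrile. Parent remaining and metabolites were judged from relative UV area.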

[3] = Drug metabolism in mouse liver microsomes assessed as compound level by measuring LC-MS area of metabolite-M1 at 3 uM in presence of NADPH incubated for 60 mins by UPLC-UV/QTOF MS analysis; type: ADME, Microsome; settings: 1 h; outline: as §1
[4] = AUC (0 to t) in Sprague-Dawley rat at 2 mg/kg, iv dosed as single administration; type: ADME, organism-based; settings: in vivo
[5] = AUC (0 to t) in Sprague-Dawley rat at 20 mg/kg, po dosed as single administration; type: ADME, organism-based; settings: in vivo
[6] = Drug metabolism in dog liver microsomes assessed as compound level by measuring LC-MS area at 3 uM in presence of NADPH incubated for 60 mins by UPLC-UV/QTOF MS analysis; type: ADME, Canis lupus familiaris, Microsome; settings: 1 h; outline: as §1
[7] = Drug metabolism in rat liver microsomes assessed as compound level by measuring UV-area at 3 uM in presence of NADPH incubated for 60 mins by UPLC-UV/QTOF MS analysis; type: ADME, Microsome; settings: 1 h; outline: as §1
[8] = Drug metabolism in human liver microsomes assessed as compound level by measuring UV-area at 3 uM in presence of NADPH incubated for 60 mins by UPLC-UV/QTOF MS analysis; type: ADME, Microsome; settings: 1 h; outline: as §1
[9] = Drug metabolism in mouse liver microsomes at 3 uM in presence of NADPH incubated for 60 mins by UPLC-UV/QTOF MS analysis relative to control; type: ADME, Microsome; outline: as §1
[10] = Half life in Sprague-Dawley rat at 20 mg/kg, po dosed as single administration; type: ADME, organism-based; settings: in vivo
[11] = Drug metabolism in monkey liver microsomes at 3 uM in presence of NADPH incubated for 60 mins by UPLC-UV/QTOF MS analysis relative to control; type: ADME, Macaca mulatta, Microsome; settings: rhesus monkey, read-out: Drug metabolism; outline: as §1
[12] = Drug metabolism in human liver microsomes assessed as compound level by measuring LC-MS area of metabolite-M1 at 3 uM in presence of NADPH incubated for 60 mins by UPLC-UV/QTOF MS analysis; type: ADME, Microsome; settings: 1 h; outline: as §1
[13] = Drug metabolism in monkey liver microsomes assessed as compound level by measuring LC-MS area of metabolite-M1 at 3 uM in presence of NADPH incubated for 60 mins by UPLC-UV/QTOF MS analysis; type: ADME, Macaca mulatta, Microsome; settings: rhesus monkey, 1 h; outline: as §1
[14] = Drug metabolism in dog liver microsomes at 3 uM in presence of NADPH incubated for 60 mins by UPLC-UV/QTOF MS analysis relative to control; type: ADME, Canis lupus familiaris, Microsome; settings: read-out: Drug metabolism; outline: as §1
[15] = Drug metabolism in rat liver microsomes assessed as compound level by measuring UV-area of metabolite-M1 at 3 uM in presence of NADPH incubated for 60 mins by UPLC-UV/QTOF MS analysis; type: ADME, Microsome; settings: 1 h; outline: as §1
[16] = Drug level in Sprague-Dawley rat liver at 20 mg/kg, po dosed as single administration measured up to 24 hrs; type: ADME, organism-based; settings: in vivo
[17] = Drug metabolism in dog liver microsomes assessed as compound level by measuring UV-area of metabolite-M1 at 3 uM in presence of NADPH incubated for 60 mins by UPLC-UV/QTOF MS analysis; type: ADME, Canis lupus familiaris, Microsome; settings: 1 h; outline: as §1
[18] = Drug metabolism in rat liver microsomes at 3 uM in presence of NADPH incubated for 60 mins by UPLC-UV/QTOF MS analysis relative to control; type: ADME, Microsome; settings: read-out: Drug metabolism; outline: as §1
[19] = Retention time of the compound by […]; type: physicochemical
[20] = Drug metabolism in rat liver microsomes assessed as compound level by measuring LC-MS area at 3 uM in presence of NADPH incubated for 60 mins by UPLC-UV/QTOF MS analysis; type: ADME, Microsome; settings: 1 h; outline: as §1
[21] = Drug metabolism in dog liver microsomes assessed as compound level by measuring UV-area at 3 uM in presence of NADPH incubated for 60 mins by UPLC-UV/QTOF MS analysis; type: ADME, Canis lupus familiaris, Microsome; settings: 1 h; outline: as §1
[22] = Half life in Sprague-Dawley rat at 2 mg/kg, iv dosed as single administration; type: ADME, organism-based; settings: in vivo
[23] = Toxicity in human HepG2.2.15 cells; type: cell-based, HepG2 2.2.15
Outline: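 HepG2.2.15 cells seeded at 4 × 10³ cells/well and exposed to a range of compound concentrations for 8 days. MTT (final 2.5 mg/mL) was added for 1 h at 37 °C, then cells were lysed in 10% SDS/50% DMF, pH 7.2. OD was read at 570 nm and % cell death calculated. CC50 is the mean ± SD of at least two independent determinations.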

[24] = Drug metabolism in mouse liver microsomes assessed as compound level by measuring UV-area at 3 uM in presence of NADPH incubated for 60 mins by UPLC-UV/QTOF MS analysis; type: ADME, Microsome; settings: 1 h; outline: as §1
[25] = Drug metabolism in mouse liver microsomes assessed as compound level by measuring LC-MS area of metabolite-M2 at 3 uM in presence of NADPH incubated for 60 mins by UPLC-UV/QTOF MS analysis; type: ADME, Microsome; settings: 1 h; outline: as §1
[26] = Drug metabolism in human liver microsomes at 3 uM in presence of NADPH incubated for 60 mins by UPLC-UV/QTOF MS analysis relative to control; type: ADME, Microsome; settings: read-out: Drug metabolism; outline: as §1
[27] = Cytotoxicity in human HepG2.2.15 cells assessed as reduction in cell viability incubated for 8 days by MTT assay; type: cell-based, HepG2 2.2.15
Outline: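 This was run in the same 8-day HepG2.2.15 cultures. After the medium was removed, MTT was added (final 2.5 mg/mL) for 1 h at 37 °C. Cells were lysed in 10% SDS/50% DMF, pH 7.2, and OD was read at 570 nm to give % cell death. CC50 was averaged with SD from at least two independent determinations.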

[28] = Drug metabolism in mouse liver microsomes assessed as compound level by measuring LC-MS area at 3 uM in presence of NADPH incubated for 60 mins by UPLC-UV/QTOF MS analysis; type: ADME, Microsome; settings: 1 h; outline: as §1
[29] = Drug metabolism in monkey liver microsomes assessed as compound level by measuring UV-area of metabolite-M1 at 3 uM in presence of NADPH incubated for 60 mins by UPLC-UV/QTOF MS analysis; type: ADME, Macaca mulatta, Microsome; settings: rhesus monkey, 1 h; outline: as §1
[30] = Drug level in CD1 mouse liver at 20 mg/kg, po dosed as single administration measured up to 24 hrs; type: ADME, organism-based; settings: in vivo
Outline: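 ICR (CD-1) mice were dosed orally at 20 mg/kg. At set times (1, 3, 8 and 24 h), blood was taken from the heart and portal vein under isoflurane anesthesia and spun to plasma. Livers were removed after portal vein perfusion, rinsed in saline, weighed and homogenized in saline (5 mL/g). Samples were analysed by UPLC–MS/MS in positive electrospray mode.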

[31] = Drug metabolism in monkey liver microsomes assessed as compound level by measuring LC-MS area at 3 uM in presence of NADPH incubated for 60 mins by UPLC-UV/QTOF MS analysis; type: ADME, Macaca mulatta, Microsome; settings: rhesus monkey, 1 h; outline: as §1

For `Cc1cc(-c2ccc(F)nc2F)nn(Cc2ccc(Cl)cc2)c1=O`, the bioavailability [1] was 25.3%, the Activity [2] was 34.1 ×10³ No_unit and the Activity [3] was 10.3 ×10³ No_unit. It also gave an AUC(0-t) [4] of 428 ng·h/mL, an AUC(0-t) [5] of 1100 ng·h/mL and an Activity [6] of 3.09 ×10³ No_unit. It also gave an Activity [7] of 44.8 ×10³ No_unit, an Activity [8] of 82 ×10³ No_unit and a metabolised at 1 h, 3 µM [9] of over 95%. The half-life [10] was 2.96 h, the metabolised at 1 h, 3 µM [11] was 73% and the Activity [12] was 2.64 ×10³ No_unit. For the same compound, the Activity [13] was 8.3 ×10³ No_unit, the metabolised at 1 h, 3 µM [14] was 79% and the Activity [15] was 56.7 ×10³ No_unit. The Drug uptake [16] was “Not Active”, the Activity [17] was 84.6 ×10³ No_unit and the metabolised at 1 h, 3 µM [18] was 64%. For the same compound, the Retention_time [19] was 7.3 min, the Activity [20] was 7.4 ×10³ No_unit and the Activity [21] was 26.3 ×10³ No_unit. It also gave a t1/2 [22] of 2.03 h, a CC50 [23] of 90.6 µM and an Activity [24] of under 5 ×10³ No_unit. It also gave an Activity [25] of 0.79 ×10³ No_unit, a metabolised at 1 h, 3 µM [26] of 34% and a CC50 at 192 h [27] of 83.8 µM. The Activity [28] was 1 ×10³ No_unit, the Activity [29] was 113 ×10³ No_unit and the Drug uptake [30] was “Not Active”. The Activity [31] was 5.42 ×10³ No_unit.

Source: ChEMBL document CHEMBL4619801, “Discovery of Phthalazinone Derivatives as Novel Hepatitis B Virus Capsid Inhibitors” (J Med Chem, 2020)
